ChEMBL document CHEMBL3603839, “Synthesis and antiproliferative activity of new bioconjugates of Salinomycin with amino acid esters” (Bioorg Med Chem Lett, 2015)

Columns and labels:
[1] = Antiproliferative activity against doxorubicin-resistant human LoVo/DX cells after 72 hrs; assay type: functional, cell-based
Summary of the method: (§1)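 IC50 values (mean ± SD) were measured against human colon adenocarcinoma LoVo cells, their doxorubicin-resistant LoVo/DX subline, MV4-11 cells, and normal murine embryonic fibroblasts (BALB/3T3).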

MV4-11 [2] = assay: Selectivity index, ratio of IC50 for mouse BALB/3T3 cells to IC50 for human MV4-11 cells; assay type: functional
Summary of the method: (§2)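 Selectivity index is the IC50 in normal BALB/3T3 fibroblasts divided by the IC50 in the respective cancer line. SI above 1.0 is taken as a favourable value.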

LoVo [3] = assay: Selectivity index, ratio of IC50 for mouse BALB/3T3 cells to IC50 for human LoVo cells; assay type: functional; summary of the method: as §2
LoVo [4] = assay: Antiproliferative activity against human LoVo cells after 72 hrs; assay type: functional, cell-based; summary of the method: as §1
[5] = Selectivity index, ratio of IC50 for mouse BALB/3T3 cells to IC50 for human LoVo/DX cells; assay type: functional; summary of the method: as §2
LoVo [6] = assay: Resistant index, ratio of IC50 for human LoVo/DX cells to IC50 for LoVo cells; assay type: functional
Summary of the method: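 Resistance index was calculated from IC50 values obtained in the doxorubicin-resistant LoVo/DX subline and the parental LoVo line. RI 0–2 is classed as sensitive, 2–10 as moderately sensitive, and above 10 as strongly resistant.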

BALB/3T3 = assay: Antiproliferative activity against mouse BALB/3T3 cells after 72 hrs; assay type: cell-based; conditions: BALB/3T3, 72 h; summary of the method: as §1
MV4-11 [7] = assay: Antiproliferative activity against human MV4-11 cells after 72 hrs; assay type: functional, cell-based; conditions: MV4-11, 72 h; summary of the method: as §1
[8] = Ratio of doxorubicin IC50 to compound IC50 for doxorubicin-resistant human LoVo/DX cells; assay type: functional
[9] = Ratio of cisplatin IC50 to compound IC50 for doxorubicin-resistant human LoVo/DX cells; assay type: functional

Row | SMILES | IC50 (LoVo [4]) | IC50 (MV4-11 [7]) | IC50 [1] | Ratio IC50 (MV4-11 [2]) | Ratio IC50 (LoVo [3]) | Ratio IC50 [5] | Ratio IC50 (LoVo [6]) | IC50 (BALB/3T3) | Ratio IC50 [8] | Ratio IC50 [9]
1 | CC[C@@H](C(=O)[C@@H](C)[C@@H](O)[C@H](C)[C@@H]1O[C@@H]([C@@H](CC)C(=O)N[C@@H](Cc2ccccc2)C(=O)OC)CC[C@@H]1C)[C@H]1O[C@]2(C=C[C@@H](O)[C@]3(CC[C@@](C)([C@H]4CC[C@](O)(CC)[C@H](C)O4)O3)O2)[C@H](C)C[C@@H]1C | 3.49 µM | 2890 nM | 3.49 µM | 5.89 | 4.87 | 4.87 | 1 | 17 µM | – | –
2 | CC[C@@H](C(=O)[C@@H](C)[C@@H](O)[C@H](C)[C@@H]1O[C@@H]([C@@H](CC)C(=O)O)CC[C@@H]1C)[C@H]1O[C@]2(C=C[C@@H](O)[C@]3(CC[C@@](C)([C@H]4CC[C@](O)(CC)[C@H](C)O4)O3)O2)[C@H](C)C[C@@H]1C [SALINOMYCIN] | 0.53 µM | 330 nM | 0.59 µM | 84.12 | 52.38 | 47.05 | 1.11 | – | – | –
3 | COc1cccc2c1C(=O)c1c(O)c3c(c(O)c1C2=O)C[C@@](O)(C(=O)CO)C[C@@H]3O[C@H]1C[C@H](N)[C@H](O)[C@H](C)O1 [DOXORUBICIN] | 0.09 µM | 50 nM | 7.26 µM | 6.2 | 3.44 | 0.04 | 80.67 | 0.31 µM | – | –

The next lines start with results.

Row | IC50 (LoVo [4]) | IC50 (MV4-11 [7]) | SMILES | IC50 [1] | Ratio IC50 (MV4-11 [2]) | Ratio IC50 (LoVo [3]) | Ratio IC50 [5] | Ratio IC50 (LoVo [6]) | IC50 (BALB/3T3) | Ratio IC50 [8] | Ratio IC50 [9]
4 | 17.7 µM | 5810 nM | CC[C@@H](C(=O)[C@@H](C)[C@@H](O)[C@H](C)[C@@H]1O[C@@H]([C@@H](CC)C(=O)N[C@@H](CO)C(=O)OC)CC[C@@H]1C)[C@H]1O[C@]2(C=C[C@@H](O)[C@]3(CC[C@@](C)([C@H]4CC[C@](O)(CC)[C@H](C)O4)O3)O2)[C@H](C)C[C@@H]1C | 7.77 µM | 6.9 | 2.27 | 5.16 | 0.44 | 40.1 µM | – | –
5 | 14.7 µM | 3550 nM | CC[C@@H](C(=O)[C@@H](C)[C@@H](O)[C@H](C)[C@@H]1O[C@@H]([C@@H](CC)C(=O)N[C@@H](Cc2ccc(O)cc2)C(=O)OC)CC[C@@H]1C)[C@H]1O[C@]2(C=C[C@@H](O)[C@]3(CC[C@@](C)([C@H]4CC[C@](O)(CC)[C@H](C)O4)O3)O2)[C@H](C)C[C@@H]1C | 7.12 µM | 12.22 | 2.95 | 6.09 | 0.48 | 43.4 µM | – | –
6 | 5.29 µM | 3650 nM | CC[C@@H](C(=O)[C@@H](C)[C@@H](O)[C@H](C)[C@@H]1O[C@@H]([C@@H](CC)C(=O)NCC(=O)OC)CC[C@@H]1C)[C@H]1O[C@]2(C=C[C@@H](O)[C@]3(CC[C@@](C)([C@H]4CC[C@](O)(CC)[C@H](C)O4)O3)O2)[C@H](C)C[C@@H]1C | 3.93 µM | 11.64 | 8.03 | 10.81 | 0.74 | 42.5 µM | – | –
7 | 3.67 µM | 800 nM | CC[C@@H](C(=O)[C@@H](C)[C@@H](O)[C@H](C)[C@@H]1O[C@@H]([C@@H](CC)C(=O)N[C@@H](Cc2cnc[nH]2)C(=O)OC)CC[C@@H]1C)[C@H]1O[C@]2(C=C[C@@H](O)[C@]3(CC[C@@](C)([C@H]4CC[C@](O)(CC)[C@H](C)O4)O3)O2)[C@H](C)C[C@@H]1C | 0.85 µM | 46.26 | 10.08 | 43.54 | 0.23 | 37 µM | 9 | 3
